Reference: PubChem BioAssay
Calls of active or inactive are those of the source.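 The calls were made as follows, unless noted: active = visual image review flags a hit and inhibition of aggregation exceeds 20%; inconclusive = visual hit but inhibition at or below 20%; inactive = no hit on visual image review.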

Assays:
[1] = inhibitors of TNFa-induced NFkB p65 translocation, primary screen, imaging, HUVEC, MLSMR starter and 10KST1 sets (AID 438;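 active = inhibition above 20% together with a positive visual image hit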;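 also: compound added about 3h40 before a 20 min TNFalpha stimulation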;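 as to inhibition: signal is the nuclear over cytoplasmic p65 intensity ratio per well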); conditions: HUVEC TNFa-induced p65 nuclear translocation; cell count: measured here: nuclei count (cytotoxicity indicator), at 2.08 µM; inhibition: at 2 µM, stronger effect = higher value, 0% TNFa-plus-vehicle, 100% no-TNFa wells
[2] = reduction of polyQ htt aggregates in cells – imaging, exon1htt(103Q)mCFP cells, high-content imaging, primary screen (AID 483); conditions: exon1htt(103Q)mCFP cell line, aggregate imaging, at 2 µM; inhibition of aggregation: stronger effect = higher value; nuclei count: measured here: cell count, toxicity;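 also: compound exposure lasted 3 days before fixation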;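 as to nuclei count: percent of the per-plate median nuclei count of sample wells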
[3] = endothelial E-selectin expression blockers – imaging, HUVEC, immunofluorescence, MLSMR starter and 10KST1 sets, primary screen (AID 487;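 active = visually confirmed hit in the image check and inhibition above 20%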;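 as to inhibition: signal is fraction of cell area covered by stained E-selectin grains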;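 as to nuclei count: 100% = median nuclei count of all wells on the same plate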); conditions: HUVEC TNFalpha-induced E-selectin immunofluorescence imaging, at 2 µM; inhibition: stronger effect = higher value; nuclei count: measured here: cell number, toxicity
[4] = target: Voltage-gated potassium channel subunit beta-2 (Rattus norvegicus) (UniProt P62483); test: inhibitors of rat Kvbeta2 reductase activity – biochemical, NADPH fluorescence, primary screen (AID 622;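 active = fluorescence slope higher than the sample average by over 3 SD, cut at about -0.22 in these data, passing the limit was not always enough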;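 also: slope of raw intensity against log time taken from 70 to 1610 s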); conditions: recombinant KvBeta, 4-cyanobenzaldehyde reduction, at 10 µM, stronger effect = higher value
[5] = target: Voltage-gated potassium channel subunit beta-2 (Rattus norvegicus) (UniProt P62483); test: enhancers of rat Kvbeta2 NADPH turnover – biochemical, NADPH fluorescence, primary screen (AID 623;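 active = NADPH fluorescence slope more negative than the mean of all samples by about 3 SD, 99.7% confidence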;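 also: fluorescence intensity change per second fitted from 20 to 320 s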); conditions: Recombinant KvBeta, NADPH fluorescence decrease slope, 10 min; at 10 µM; stronger effect = lower value
[6] = target: Muscarinic acetylcholine receptor M4 (Homo sapiens) (UniProt P08173); test: M4-linked GIRK flux change, two-sided – cell-based, HEK293 M4/GIRK, thallium flux, BTC-AM, M4 allosteric agonist project, primary screen (AID 625;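 active = fluorescence slope after compound addition differing from the mean of all tested samples at 99.7% confidence, mostly higher but some lower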;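 also: thallium influx through GIRK channels coupled to M4 in HEK293 cells with BTC-AM dye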); conditions: at 10 µM, actives lie on both sides
Summary of the method: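 Material: HEK293 cells with M4 receptor and GIRK channels; Times: cells overnight at 37 °C, BTC-AM loading 1 h, reads 2 min total; Technique: kinetic BTC-AM fluorescence sampled at 1 Hz, 10 s pre-addition baseline; Read-out basis: slope over 15–24 s of trace normalized to starting intensity; Controls: carbachol positive, DMSO negative.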

[7] = blockers of RIG-like receptor reporter activation – cell-based, Sendai virus stimulus, luciferase, 10K MLSCN set, TLR/RLR signaling modifier project, primary screen (AID 602276;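 active = inhibition at or above 50% at 10 µM; inactive = inhibition below 50%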;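 also: firefly luciferase from ISG56 promoter only with Renilla not read in this screen; 0% = Sendai virus plus DMSO and 100% = medium plus DMSO without virus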); conditions: HEK293 RL24 IRF3 luciferase reporter, at 10 µM, stronger effect = higher value
[8] = TLR3 IRF3 reporter activation blockers – cell-based, poly I:C stimulus, luciferase, 10K MLSCN set, primary screen (AID 602277;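 active = inhibition of the reporter signal at or above 50%; inactive = inhibition below 50%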); conditions: HEK293-TLR3 RL24 IRF3 luciferase reporter, at 10 µM, stronger effect = higher value

Sequence of Voltage-gated potassium channel subunit beta-2 (Rattus norvegicus) (P62483 whole entry, looked up): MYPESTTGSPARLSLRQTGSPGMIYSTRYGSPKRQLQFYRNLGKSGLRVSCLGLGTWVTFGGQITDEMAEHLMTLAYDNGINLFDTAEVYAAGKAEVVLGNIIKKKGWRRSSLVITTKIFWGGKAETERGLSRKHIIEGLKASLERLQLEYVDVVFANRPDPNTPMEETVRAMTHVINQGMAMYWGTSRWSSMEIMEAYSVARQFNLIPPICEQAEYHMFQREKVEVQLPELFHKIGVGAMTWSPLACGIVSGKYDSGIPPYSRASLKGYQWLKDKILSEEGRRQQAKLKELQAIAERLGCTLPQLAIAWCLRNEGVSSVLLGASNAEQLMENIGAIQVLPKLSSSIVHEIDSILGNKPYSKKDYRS
Sequence of Muscarinic acetylcholine receptor M4 (Homo sapiens) (P08173 whole entry, looked up): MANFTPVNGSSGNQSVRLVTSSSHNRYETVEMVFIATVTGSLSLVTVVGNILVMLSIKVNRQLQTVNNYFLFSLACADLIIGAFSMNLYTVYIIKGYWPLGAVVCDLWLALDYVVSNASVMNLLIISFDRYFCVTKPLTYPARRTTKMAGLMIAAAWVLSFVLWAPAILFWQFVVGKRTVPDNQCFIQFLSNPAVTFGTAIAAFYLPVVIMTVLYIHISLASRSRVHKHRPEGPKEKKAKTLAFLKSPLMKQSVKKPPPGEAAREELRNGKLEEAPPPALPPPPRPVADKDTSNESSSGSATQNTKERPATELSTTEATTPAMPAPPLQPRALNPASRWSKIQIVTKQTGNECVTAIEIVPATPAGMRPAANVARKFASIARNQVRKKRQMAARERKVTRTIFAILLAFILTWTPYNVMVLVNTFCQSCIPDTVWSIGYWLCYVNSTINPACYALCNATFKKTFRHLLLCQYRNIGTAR

Row | Compound | cell count [1] | inhibition [1] | inhibition of aggregation [2] | nuclei count [2] [%] | inhibition [3] | nuclei count [3] [%] | fluorescence slope [4] | NADPH fluorescence slope [5] | fluorescence slope [6] | inhibition [7] | inhibition [8]
1 | ON=C1/C(=N\O)CC2(C/C1=N/O)OCCO2 | 408 | 2.2% (inactive) | 22.4% (inactive) | 69.5 | 7.1% (inactive) | 89.7 | -0.532 (inactive) | -3.5e-05 (inactive) | 0.00423 (inactive) | 17% (inactive) | 4.87% (inactive)
2 | C=CCn1c(SCC(=O)NCC2CCCO2)nnc1C1CCCCC1 (centres undefined) | 354 | -4.5% (inactive) | -6% (inactive) | 110 | -33% (inactive) | 113 | -0.573 (inactive) | -2.9e-05 (inactive) | 0.00592 (inactive) | 11.2% (inactive) | 17.5% (inactive)
3 | COc1cccc(OC)c1C(=O)n1nc(C)cc1C | 489 | -18.1% (inactive) | -12.3% (inactive) | 99.8 | -10.8% (inactive) | 95.6 | -0.591 (inactive) | -3.7e-05 (inactive) | 0.00413 (inactive) | 14.5% (inactive) | 4.66% (inactive)
4 | C#CC(CO)N(CCN(Cc1ccccc1)C(C#C)CO)Cc1ccccc1 (centres undefined) | 370 | 1.8% (inactive) | -12.5% (inactive) | 104 | -29.5% (inactive) | 112 | -0.329 (inactive) | -5.4e-05 (inactive) | 0.00458 (inactive) | 15.5% (inactive) | 20.6% (inactive)
5 | Cc1noc(C)c1S(=O)(=O)N1CCC(C(=O)N2CCN(Cc3ccc4c(c3)OCO4)CC2)CC1 | 721 | -6.9% (inactive) | 8.9% (inactive) | 107 | -40.5% (inactive) | 103 | -0.498 (inactive) | 1.3e-06 (inactive) | 0.00556 (inactive) | 13.4% (inactive) | 17.8% (inactive)
6 | CCCC(=O)Nc1ccc(NC(=O)c2cccs2)cn1 | 425 | 6.7% (inactive) | 10.4% (inactive) | 106 | -445% (inactive) | 140 | -0.578 (inactive) | -3.4e-05 (inactive) | 0.00548 (inactive) | -12.8% (inactive) | -57.7% (inactive)
7 | Cc1cc(C)n2nc(C(=O)NCc3ccco3)nc2n1 | 389 | 1.4% (inactive) | 6.6% (inactive) | 103 | -3.3% (inactive) | 109 | -0.582 (inactive) | -4.1e-05 (inactive) | 0.00618 (inactive) | 10.5% (inactive) | 10.8% (inactive)
8 | CCOC(=O)c1cc2sccc2n1CC(=O)Nc1ccc2c(c1)OCCO2 | 513 | -14.9% (inactive) | -25.9% (inactive) | 108 | 12.2% (inactive) | 117 | -0.61 (inactive) | 4.2e-06 (inactive) | 0.00667 (inactive) | -5.94% (inactive) | -4.31% (inactive)
9 | C/C(Cl)=C\Cn1c(Nc2ccc(C)cc2)nc2c1c(=O)n(C)c(=O)n2C | 533 | -1.1% (inactive) | 24.5% (inactive) | 78.9 | -73.9% (inactive) | 117 | -0.572 (inactive) | -4.2e-05 (inactive) | 0.00543 (inactive) | 16.1% (inactive) | 17.5% (inactive)
10 | Nc1nnc(-c2ccccc2)c(-c2ccccc2)n1 | 676 | -2.1% (inactive) | 26.8% (inactive) | 83.9 | -71.1% (inactive) | 111 | -0.522 (inactive) | -3.6e-05 (inactive) | 0.00428 (inactive) | 0.988% (inactive) | 14.6% (inactive)
11 | CC(C)N(C=O)C1(C(=O)NC2CCCCC2)CCCCC1 | 584 | -6.3% (inactive) | 15.2% (inactive) | 114 | -9.4% (inactive) | 113 | -0.551 (inactive) | -4.6e-06 (inactive) | 0.00567 (inactive) | 10.2% (inactive) | 13.5% (inactive)
12 | CC(=O)NCCn1c(SCC(=O)NCC2CCCO2)nc2ccccc2c1=O (centres undefined) | 515 | -8.5% (inactive) | 4.3% (inactive) | 110 | 21.7% (inactive) | 103 | -0.471 (inactive) | 5.6e-05 (inactive) | 0.00516 (inactive) | 3.29% (inactive) | 12.9% (inactive)
13 | c1ccc(-c2nnc(CN3CCC4(CC3)OCCO4)o2)cc1 | 407 | -6.8% (inactive) | 15.2% (inactive) | 70.5 | -27% (inactive) | 118 | -0.596 (inactive) | 1.6e-05 (inactive) | 0.0059 (inactive) | 8.62% (inactive) | 10.2% (inactive)
14 | CCOC(=O)c1sc(NC(=O)CNC(=O)Cn2cnc3sc(C)c(C)c3c2=O)nc1C | 260 | 12.2% (inactive) | -12.7% (inactive) | 112 | -61.8% (inactive) | 109 | -0.565 (inactive) | -1.6e-06 (inactive) | 0.00606 (inactive) | 16.7% (inactive) | 24.7% (inactive)
15 | O=C(CCNC(=O)Cn1ccc2ccccc2c1=O)NCCN1CCc2ccccc2C1 | 337 | 0.5% (inactive) | 16.2% (inactive) | 77.2 | -26.8% (inactive) | 111 | -0.474 (inactive) | -0.000226 (inactive) | 0.00569 (inactive) | -3.36% (inactive) | 11.4% (inactive)
16 | COCCNc1nc(C(C)(C)C)nc2c1nnn2Cc1ccccc1Cl | 419 | 15.8% (inactive) | 1% (inactive) | 106 | 14.6% (inactive) | 111 | -0.462 (inactive) | -1.9e-06 (inactive) | 0.00616 (inactive) | -0.805% (inactive) | 56% (active)
17 | O=C(Cn1c(=O)n(Cc2ccc3c(c2)OCO3)c(=O)c2ccccc21)N1CCCc2ccccc21 | 680 | -6.8% (inactive) | -11.1% (inactive) | 87.9 | -22.2% (inactive) | 109 | -0.595 (inactive) | -6.4e-06 (inactive) | 0.00433 (inactive) | 21.3% (inactive) | 26.4% (inactive)
18 | CC(C)=CC(=O)OCC(=O)NC(=O)NC(C)(C)C | 220 | 13.1% (inactive) | 14.1% (inactive) | 97.7 | 3.9% (inactive) | 98.5 | -0.591 (inactive) | -1.3e-05 (inactive) | 0.00792 (inactive) | -2.29% (inactive) | 9.61% (inactive)
19 | COc1ccc2c(c1)CCc1c(C(=O)N3CC4(C)CC3CC(C)(C)C4)noc1-2 (centres undefined) | 250 | -6.9% (inactive) | 18.9% (inactive) | 98.8 | -59% (inactive) | 104 | -0.586 (inactive) | -1.4e-05 (inactive) | 0.00924 (inactive) | 1.5% (inactive) | 10.1% (inactive)
20 | CCOC(=O)CS(=O)(=O)c1nc(-c2ccccc2)cc(C(F)(F)F)n1 | 380 | 2.8% (inactive) | -12.2% (inactive) | 102 | -15.5% (inactive) | 116 | -0.462 (inactive) | -1.5e-05 (inactive) | 0.00498 (inactive) | 20.1% (inactive) | 32.7% (inactive)
21 | Cc1cc(C)n(CCCNC(=O)c2ccc3c(c2)NC(=O)CS3)n1 | 722 | -0.6% (inactive) | -34.8% (inactive) | 87.8 | 10.7% (inactive) | 106 | -0.416 (inactive) | -1.2e-05 (inactive) | 0.00708 (inactive) | 14.3% (inactive) | 28.3% (inactive)
22 | O=C(CSc1nnc(-c2cccnc2)o1)OC1CCCCC1 | 695 | -3.9% (inactive) | 22.6% (inactive) | 95.8 | -54.6% (inactive) | 126 | -0.517 (inactive) | 3.9e-05 (inactive) | 0.0051 (inactive) | 15.3% (inactive) | 16.2% (inactive)
23 | CCOCCn1cnc2sc(C(=O)Nc3nc(C)c(C(=O)OCC)s3)c(C)c2c1=O | 785 | -3.7% (inactive) | 2.9% (inactive) | 121 | -9.6% (inactive) | 105 | -0.26 (inactive) | 4.1e-06 (inactive) | 0.0063 (inactive) | 11.8% (inactive) | -0.0117% (inactive)
24 | Cc1c(C(=O)NCc2cccnc2)sc2ncn(CC(=O)N3CCCCC3C)c(=O)c12 (centres undefined) | 477 | -7% (inactive) | -3.4% (inactive) | 89.7 | -51.3% (inactive) | 70.3 | -0.555 (inactive) | -1.4e-05 (inactive) | 0.00535 (inactive) | 18.5% (inactive) | 23.8% (inactive)
25 | O=C(c1ccc(S(=O)(=O)N2CCOCC2)cc1)N1CCc2ccccc2C1 | 401 | -1% (inactive) | -27.5% (inactive) | 103 | -103% (inactive) | 118 | -0.469 (inactive) | -1.3e-05 (inactive) | 0.00485 (inactive) | 25.2% (inactive) | 18.8% (inactive)
26 | COc1ccc(-n2nnnc2-c2cccc(OC)c2)cc1 | 573 | -45.9% (inactive) | -61.4% (inactive) | 2.6 | -101% (inactive) | 105 | -0.252 (inactive) | -3.1e-05 (inactive) | 0.00701 (inactive) | 34.8% (inactive) | 47.8% (inactive)
27 | COc1ccc(OC)c(N2Cc3cc(C)c(C)cc3C2)c1 | 561 | -3.1% (inactive) | 0.2% (inactive) | 79.6 | -8.6% (inactive) | 86.7 | -0.476 (inactive) | -6.9e-05 (inactive) | 0.00388 (inactive) | -3.86% (inactive) | -7.05% (inactive)
28 | CN(C=O)CP(=O)(O)CCN1CCCC1=O | 447 | 7% (inactive) | 19.4% (inactive) | 90.6 | 27% (inactive) | 106 | -0.589 (inactive) | -5.8e-05 (inactive) | 0.00412 (inactive) | 14.6% (inactive) | 25.4% (inactive)
29 | CCCCSc1nc2c(cnn2-c2ccc(Cl)cc2)c(=O)[nH]1 | 233 | -0.3% (inactive) | 6.5% (inactive) | 103 | -23.4% (inactive) | 111 | -0.426 (inactive) | -9.3e-05 (inactive) | 0.00579 (inactive) | 16.7% (inactive) | 16.6% (inactive)
